Measured values: ChEMBL document CHEMBL2203220, “Linear and cyclic dipeptides with antimalarial activity” (Bioorg Med Chem Lett, 2012)
Where a SMILES comes first, the peptide text is derived from it. [ ]: non-standard residue; d: D form. The star is where a group is joined. ξ: configuration not given here. Boc = CC(C)(C)OC(=O)*; ξOrn = NCCCC(N)C(=O)O; OtBu = CC(C)(C)O*; Sar = CNCC(=O)O

Experiments:
Plasmodium berghei [1] = test: Antimalarial activity against schizonts of chloroquine-sensitive Plasmodium berghei ANKA 2.34 assessed as chemosuppression of schizont numbers at 200 uM after 16 hrs relative to control; format: functional
Outline: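 Peptides in PBS with 0.1% DMSO and 5% ethanol were incubated with P. berghei cultures for 16 h at 37 °C, with chloroquine as positive control. Schizonts per 2000 erythrocytes were counted on smears from 0.5 mL culture samples, in duplicate and averaged. Reduction in schizont number is expressed against drug-free control cultures.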

Plasmodium berghei [2] = test: Antimalarial activity against schizonts of chloroquine-sensitive Plasmodium berghei ANKA 2.34 after 16 hrs; format: functional, organism-based; conditions: ANKA 2.34, 16 h
Outline: (§1)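 P. berghei cultures were exposed to peptides in PBS with 0.1% DMSO and 5% ethanol for 16 h at 37 °C, with chloroquine as positive control. Smears were made from 0.5 mL culture samples and schizonts counted per 2000 erythrocytes. Four concentrations were each run in duplicate and averaged. IC50 is the concentration giving 50% fewer schizonts than drug-free controls, extrapolated from the concentration–response curve.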

Plasmodium berghei [3] = test: Antimalarial activity against Plasmodium berghei; format: functional, organism-based; outline: as §1

Structure (SMILES) | IC50 (Plasmodium berghei [2]) | IC50 (Plasmodium berghei [3]) | Activity (Plasmodium berghei [1])
O=C1CNC(=O)[C@H](Cc2ccccc2)N1 | 4.26 µM |  | 70.37%
CC(C)(C)OC(=O)N[C@@H](CCCNC(=O)OCc1ccccc1)C(=O)N[C@@H](Cc1ccccc1)C(=O)OC(C)(C)C | > 200 µM |  | 35.29%
COC(=O)[C@H](Cc1ccccc1)NC(=O)[C@H](CCCNC(=O)OCc1ccccc1)NC(=O)OC(C)(C)C | > 200 µM |  | 40%
CC(C)[C@H](NC(=O)[C@H](CCCNC(=O)OCc1ccccc1)NC(=O)OC(C)(C)C)C(=O)OC(C)(C)C | 33.9 µM |  | 55.73%
O=C(NCCC[C@@H]1NC(=O)[C@H](Cc2ccccc2)NC1=O)OCc1ccccc1 | 123 µM |  | 72.93%
CC(C)[C@@H]1NC(=O)[C@H](CCCNC(=O)OCc2ccccc2)NC1=O | 66 µM |  | 69.23%
CC(C)[C@@H]1NC(=O)CNC1=O | 3.23 µM |  | 88.03%
CC(C)[C@@H]1NC(=O)[C@H](Cc2ccccc2)NC1=O | 3.89 µM |  | 61.07%
CC(C)(C)OC(=O)NCC(=O)N[C@@H](Cc1ccccc1)C(=O)OC(C)(C)C (Boc-Gly-Phe-OtBu) | 164 µM |  | 54.26%
CC(C)[C@H](NC(=O)CNC(=O)OC(C)(C)C)C(=O)OC(C)(C)C (Boc-Gly-Val-OtBu) | 3.16 µM |  | 59.55%
CC(C)(C)OC(=O)N[C@@H](Cc1ccccc1)C(=O)N[C@@H](Cc1ccccc1)C(=O)OC(C)(C)C (Boc-Phe-Phe-OtBu) | 112 µM |  | 55.73%
CC(C)[C@H](NC(=O)[C@H](Cc1ccccc1)NC(=O)OC(C)(C)C)C(=O)OC(C)(C)C (Boc-Phe-Val-OtBu) | 3.23 µM |  | 77.94%
COC(=O)CN(C)C(=O)[C@H](Cc1ccccc1)NC(=O)OC(C)(C)C (Boc-Phe-[Sar]-OMe) | 3.63 µM |  | 79.41%
CN(CC(=O)OC(C)(C)C)C(=O)[C@H](Cc1ccccc1)NC(=O)OC(C)(C)C (Boc-Phe-[Sar]-OtBu) | 3.38 µM |  | 79.41%
CC(C)[C@H](NC(=O)OC(C)(C)C)C(=O)N[C@@H](Cc1ccccc1)C(=O)OC(C)(C)C (Boc-Val-Phe-OtBu) | 7.07 µM |  | 73.08%
NCCCC(NC(=O)[C@H](Cc1ccccc1)NC(=O)C(CCCN)NC(=O)[C@@H](N)Cc1ccccc1)C(=O)O (stereo not given in full) (H-F[ξOrn]F[ξOrn]-OH) |  | 2.5 µM | 
NCCCC[C@H](N)C(=O)N[C@@H](Cc1ccccc1)C(=O)N[C@@H](Cc1ccccc1)C(=O)NC(CCCN)C(=O)O (stereo not given in full) (H-KFF[ξOrn]-OH) |  | 2.5 µM | 

Continued by falling IC50 (Plasmodium berghei [2]), values first:

IC50 (Plasmodium berghei [2]) | IC50 (Plasmodium berghei [3]) | Structure (SMILES) | Activity (Plasmodium berghei [1])
3.12 µM |  | CC(C)[C@@H]1NC(=O)[C@H](CCCCNC(=O)OCc2ccccc2)NC1=O | 79.2%
3.09 µM |  | CC(C)[C@@H]1NC(=O)[C@@H](CCCNC(=O)OCc2ccccc2)NC1=O | 70.08%
3.05 µM |  | COC(=O)[C@@H](NC(=O)[C@@H](CCCNC(=O)OCc1ccccc1)NC(=O)OC(C)(C)C)C(C)C | 57.2%
2.81 µM |  | CC(C)[C@H](NC(=O)OC(C)(C)C)C(=O)N[C@H](C(=O)OC(C)(C)C)C(C)C (Boc-Val-Val-OtBu) | 77.64%
2.78 µM |  | CC(C)[C@H](NC(=O)[C@@H](CCCNC(=O)OCc1ccccc1)NC(=O)OC(C)(C)C)C(=O)OC(C)(C)C | 72.64%
2.54 µM |  | O=C1N[C@@H](Cc2ccccc2)C(=O)N[C@H]1Cc1ccccc1 | 84.33%
2.45 µM |  | CC(C)[C@@H]1NC(=O)[C@H](C(C)C)NC1=O | 87.18%
2.26 µM |  | CN1CC(=O)N[C@@H](Cc2ccccc2)C1=O | 83.76%
0.06 µM |  | CCN(CC)CCCC(C)Nc1ccnc2cc(Cl)ccc12 (stereo not given) [CHLOROQUINE] | 100%
